Among all 65,000 compounds or so, about 1,400 (2.2%) were called active.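 The calls were made as follows: active = growth inhibition at or above a cutoff equal to the mean over every tested compound plus 3 SD (cut at about 60% in these data); inactive = the rest.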 The sample as a whole holds a higher share of actives than the screen did.

The experiment is described as follows: E. coli ΔtolC antibacterial growth inhibition – strain BW25113 ΔtolC::kan, 384-well, primary screen (AID 573). The note with it: E. coli BW25113 tolC mutant growth, OD615; stronger effect = higher value; screened at 10 µM (by protocol). The method in brief:
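Test system: tolC-deleted E. coli BW25113 | Medium: LB with kanamycin 50 µg/mL | Compound dosing: Single concentration, 10 µM final per compound | Schedule: 37 °C, 20 h exposure | Measured by: OD at 615 nm | Evaluation: Percent growth inhibition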
As for `N#CCCN(CCC#N)c1nnc(-c2ccccc2)s1`, the growth inhibition was 16.1% (inactive).

Turning to `CCOC(=O)C1CCN(C(=O)C2CCN(S(=O)(=O)N3CCCC3)CC2)CC1`, the growth inhibition was -4.22% (inactive).

`Cc1cc(C)nc(N2CCN(c3ncnc4c3oc3ccccc34)CC2)n1`: the growth inhibition was -15.7% (inactive).

For `Clc1ccc(Cn2ncc3c(NCc4cccnc4)ncnc32)cc1`, the growth inhibition was 18.6% (inactive).

For the compound `O=C(Nc1ccccc1N1CCCCC1)c1ccc2nccnc2c1`, the growth inhibition is 28.8% (inactive).

`CC(C)(CSc1nncn1/N=C/c1ccco1)NS(=O)(=O)c1ccc(Cl)cc1`: the growth inhibition is 15.6% (inactive).

Take `Cc1ccc(C2(c3ccc(C)cc3)NC(=O)N(Cc3c(C)noc3C)C2=O)cc1`: the growth inhibition was 94.9% (active).

`CC(=O)c1c(C)n([O-])c2ccccc2[n+]1=O`: the growth inhibition is 97.5% (active).

On to `O=C(CSc1nc2ccccc2o1)N1CCN(c2ccccc2)CC1`, for which the growth inhibition is 5.08% (inactive).

Turning to `O=C(c1ccco1)N1CCN(C(=O)c2ccc(COc3ccc(F)cc3)o2)CC1`, the growth inhibition was 1.7% (inactive).

`CCOc1ccccc1NC(=O)Nc1cc(OC)ccc1OC`: the growth inhibition was -9.62% (inactive).

On to `Nc1cc(=O)nc(SCc2ccccc2)n1Cc1ccco1`, for which the growth inhibition was 7.07% (inactive).

Take `Cc1oc(C)c(C(=O)NCCCC(=O)O)c1C(=O)NCCCC(=O)O`: the growth inhibition is -20.2% (inactive).

Turning to `COc1ccc(OC)c2c(N)c(C#N)c(C(F)(F)C(F)(F)F)nc12`, the growth inhibition is 2.98% (inactive).

For the compound `N#Cc1nc(COc2ccc(-c3ccccc3)cc2)oc1NCc1cccnc1`, the growth inhibition is 88.7% (active).

As to `FC(F)(F)COc1nc(N2CCCCC2)nc(N2CCNCC2)n1`, the growth inhibition was 10.5% (inactive).

Regarding `Cc1ccc(OCC(=O)Nc2ccc(-c3nnc(-c4ccco4)o3)cc2)cc1`, the growth inhibition was -19.2% (inactive).

For `Cc1ccc(S(=O)(=O)N2CC(=O)Nc3ccccc32)cc1C`, the growth inhibition is -6.32% (inactive).

Turning to `CCCc1nnc(NC(=O)CN2C(=O)c3ccccc3S2(=O)=O)s1`, the growth inhibition is -16.8% (inactive).

As to `CC(=O)c1cnc(Nc2nc(C)c3cc(C)ccc3n2)nc1C`, the growth inhibition was -6.16% (inactive).

As for `CC1=CC(C)(C)N(C(=O)CSc2nnc(-c3ccccc3)o2)c2ccc(C)cc21`, the growth inhibition was 65.4% (active).

Turning to `COc1ccccc1Nc1ncnc2c1oc1ccccc12`, the growth inhibition was -1.75% (inactive).

For the compound `O=C(Nc1cccc(F)c1)c1ccc(S(=O)(=O)N2CCCC2)cc1`, the growth inhibition was 8.01% (inactive).

In the case of `CN(C)[C@@H]1C(=O)C(C(N)=O)=C(O)[C@@]2(O)C(=O)C3=C(O)c4c(O)ccc(Cl)c4[C@@H](O)[C@H]3C[C@@H]12`, the growth inhibition is 100% (active).

For the compound `COCC(C)n1c(SCc2ccc(C(=O)OC)o2)nc2ccccc2c1=O` (configuration not stated), the growth inhibition is 33.1% (inactive).

Consider `COC(=O)NC1(C(F)(F)F)NC(=O)N(C2CCCCC2)C1=O` (configuration not stated), for which the growth inhibition was -5.17% (inactive).

With `O.O.O.O=S(=O)([O-])OC[C@H]1O[C@@H](O[C@]2(COS(=O)(=O)[O-])O[C@H](OS(=O)(=O)[O-])[C@@H](OS(=O)(=O)[O-])[C@@H]2OS(=O)(=O)[O-])[C@H](OS(=O)(=O)[O-])[C@@H](OS(=O)(=O)[O-])[C@@H]1OS(=O)(=O)[O-].[Al]`, the growth inhibition was -6.62% (inactive).

As for `CC1(N2CCOCC2)CC2(O)C(=[N+]1[O-])CCc1nonc12` (configuration not stated), the growth inhibition is -7.92% (inactive).

In the case of `COC(=O)CSC1=C(C#N)C(c2ccccc2OC)C(C(=O)OC)C(=O)N1` (configuration not stated), the growth inhibition is -1.55% (inactive).

Consider `COc1ccc(CC(=O)Nc2ccc(-c3nnc(-c4ccccc4)o3)cc2)cc1`, for which the growth inhibition is -6.58% (inactive).

Consider `COc1ccccc1NC(=O)c1ccc(C)s1`, for which the growth inhibition was 14.1% (inactive).

Consider `O=c1c(-c2ccc3c(c2)OCCO3)c(C(F)(F)F)oc2cc(O)cc(O)c12`, for which the growth inhibition is 11.4% (inactive).

`CCCCCCn1c(CN2CCCCC2)nc2c1c(=O)n(C)c(=O)n2C`: the growth inhibition is -3.32% (inactive).

`Fc1ccccc1C(c1nnnn1Cc1ccc2c(c1)OCO2)N1CCN(Cc2ccccc2)CC1` (configuration not stated): the growth inhibition is 20.4% (inactive).

With `CCCc1nc2ccccc2c(=O)n1NC(=O)c1c(O)c2ccccc2[nH]c1=O`, the growth inhibition is 72.5% (active).

In the case of `CCN(CC)S(=O)(=O)c1cccc(C(=O)Nc2ccccc2)c1`, the growth inhibition was 38.8% (inactive).

Consider `Cc1ncc(CC(=O)n2cc(C(=O)c3cc(Cl)ccc3O)cn2)s1`, for which the growth inhibition is 5.26% (inactive).

These data come from PubChem BioAssay AID573 (SRMLSC, 2007).
